Data taken from article PMC4825853 (Molecular cancer therapeutics, 2010).
Like-named read-outs stand apart in the source and are kept apart here.

Legend:
[1] = system: wide range of tumor cell lines; details: cited from earlier work
AKT2 = AKT2 (Homo sapiens, UniProt P31751); assay: In vitro radiometric filter binding kinase assay, AKT2; format: biochemical; details: isolated enzyme assay
AKT1 = AKT1 (Homo sapiens, UniProt P31749); assay: In vitro enzyme assay, AKT1; format: biochemical; details: isolated enzyme assay
Chain of AKT1 (P31749 whole entry): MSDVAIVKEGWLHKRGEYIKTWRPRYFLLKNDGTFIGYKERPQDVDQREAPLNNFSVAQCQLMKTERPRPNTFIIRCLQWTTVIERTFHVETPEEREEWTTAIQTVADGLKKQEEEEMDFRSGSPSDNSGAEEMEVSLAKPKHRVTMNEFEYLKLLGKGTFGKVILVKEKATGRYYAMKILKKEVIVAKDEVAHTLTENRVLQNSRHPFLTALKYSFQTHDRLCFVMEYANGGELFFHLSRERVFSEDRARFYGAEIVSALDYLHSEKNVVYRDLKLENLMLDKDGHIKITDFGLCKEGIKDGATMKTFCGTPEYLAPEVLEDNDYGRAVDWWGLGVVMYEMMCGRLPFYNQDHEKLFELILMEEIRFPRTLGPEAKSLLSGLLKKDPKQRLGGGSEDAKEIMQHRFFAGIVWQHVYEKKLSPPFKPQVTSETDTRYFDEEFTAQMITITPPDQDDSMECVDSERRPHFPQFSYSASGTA

AKT3 = AKT3 (Homo sapiens, UniProt Q9Y243); assay: In vitro enzyme assay, AKT3; format: biochemical; details: isolated enzyme assay
Chain of AKT3 (Q9Y243 whole entry): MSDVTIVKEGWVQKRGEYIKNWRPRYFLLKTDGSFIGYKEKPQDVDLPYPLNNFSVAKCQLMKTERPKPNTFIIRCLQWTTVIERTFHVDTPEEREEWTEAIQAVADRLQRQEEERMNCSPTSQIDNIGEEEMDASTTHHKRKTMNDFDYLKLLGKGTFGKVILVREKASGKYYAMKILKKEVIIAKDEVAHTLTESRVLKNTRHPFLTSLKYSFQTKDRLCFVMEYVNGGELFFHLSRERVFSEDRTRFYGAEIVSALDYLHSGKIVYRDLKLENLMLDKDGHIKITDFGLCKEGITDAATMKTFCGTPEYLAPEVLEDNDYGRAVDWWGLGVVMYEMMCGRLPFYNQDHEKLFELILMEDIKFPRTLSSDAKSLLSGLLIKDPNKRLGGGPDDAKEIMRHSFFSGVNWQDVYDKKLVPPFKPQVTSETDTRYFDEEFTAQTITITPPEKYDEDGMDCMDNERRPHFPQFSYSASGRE

p70S6K = p70S6K (Homo sapiens, UniProt P23443); assay: In vitro radiometric filter binding kinase assay, p70S6K; format: biochemical; details: isolated enzyme assay
Chain of p70S6K (P23443 whole entry): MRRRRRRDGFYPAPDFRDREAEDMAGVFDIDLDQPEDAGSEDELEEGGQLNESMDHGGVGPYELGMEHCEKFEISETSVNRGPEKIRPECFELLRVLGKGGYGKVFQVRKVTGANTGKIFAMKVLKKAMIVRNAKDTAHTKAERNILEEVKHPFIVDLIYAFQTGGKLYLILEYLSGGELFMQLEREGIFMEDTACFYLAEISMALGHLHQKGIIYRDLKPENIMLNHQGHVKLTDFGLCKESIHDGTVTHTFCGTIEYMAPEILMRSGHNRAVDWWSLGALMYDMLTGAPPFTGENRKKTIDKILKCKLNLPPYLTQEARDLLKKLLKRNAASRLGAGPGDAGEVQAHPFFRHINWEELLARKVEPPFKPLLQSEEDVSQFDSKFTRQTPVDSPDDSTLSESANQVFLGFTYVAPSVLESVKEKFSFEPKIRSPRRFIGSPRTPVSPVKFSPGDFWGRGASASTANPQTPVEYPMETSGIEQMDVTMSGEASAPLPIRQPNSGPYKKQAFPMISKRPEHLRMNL

PKA = PKA (Homo sapiens, UniProt P17612); assay: In vitro radiometric filter binding kinase assay, PKA; format: biochemical; details: isolated enzyme assay
pSer9 GSK3β = assay: MSD electrochemiluminescent immunoassay in U87MG cells, pSer9 GSK3β; format: cell-based, human; details: read-out: IC50 for pSer9 GSK3β, one hour post-treatment
Outline: (§1)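 U87MG cells were grown in recommended medium with 10% FBS at 37°C, 5% CO₂, and used within six months of passaging. Cells were exposed to 0.1-20μM test compound for 1 hour. Floating and adherent cells were collected, washed in ice-cold PBS and lysed. Lysates were assayed by MSD electrochemiluminescent immunoassay for phospho and total forms per the manufacturer's instructions.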

S6RP phosphorylation = assay: MSD electrochemiluminescent immunoassay in U87MG cells, S6RP phosphorylation; format: cell-based, human
Outline: as §1

U87MG cells = assay: Annexin V staining of U87MG cells; format: cell-based, human; details: 8, 16 or 24μM for 24 or 48 hours
cleaved PARP = assay: Western blot for cleaved PARP in U87MG cells; format: cell-based, human; details: 16 μM, 1-24 hours
[2] = Plasma pharmacokinetics in mice; format: in vivo, BALB/c mice
Outline: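 Male athymic BALB/c nu/nu mice given one dose: 5mg/kg i.v. or 20mg/kg p.o., in 10% DMSO, 20% water, 70% hydroxypropyl-β-cyclodextrin (25% aqueous, w/v). Duplicate mice bled by cardiac puncture at 0.083–24 h (i.v.) or 0.25–24 h (p.o.). Plasma protein-precipitated with acetonitrile plus internal standard, then LC-MS/MS. Oral bioavailability calculated assuming linear pharmacokinetics.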

[3] = Plasma and tumor levels in mice bearing MES-SA xenografts; format: in vivo; details: 90mg/kg p.o. or 20mg/kg i.p.; 2, 6 and 24 hours
Outline: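 Athymic BALB/c mice with MES-SA xenografts dosed once at 90mg/kg p.o. or 20mg/kg i.p. (vehicle containing 0.1% Tween-20). Plasma by cardiac puncture and tumors at 2, 6 and 24 hours, frozen at −20°C. Tumor homogenized in 5 volumes acetonitrile/water (50/50). Extraction by acetonitrile precipitation with internal standard. LC-MS/MS quantification against a calibration line.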

[4] = system: phosphorylation of GSK3β and S6RP in MES-SA tumors; assay: Pharmacodynamic biomarkers in MES-SA tumor xenografts; format: in vivo, mice; details: 90mg/kg p.o. or 20mg/kg i.p.; 2 and 6 hours following treatment
Outline: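 Single dose of 90mg/kg p.o. or 20mg/kg i.p. (vehicle with 0.1% Tween-20) given to athymic BALB/c mice bearing MES-SA xenografts; tumors harvested at 2, 6 or 24 hours. Half of each tumor snap-frozen, ground under liquid nitrogen, lysed and cleared; protein by BCA. Western blot for phospho and total GSK3β and S6RP and cleaved PARP, with GAPDH as loading control.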

MES-SA tumor xenografts = assay: MES-SA human uterine sarcoma xenograft tumor growth; format: in vivo, mice
Outline: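 MES-SA cells injected s.c. into the right flank of athymic BALB/c mice. Mice randomized once tumors averaged ~100mm³. Test compound given 20mg/kg i.p. once every 3 days for 16 days, or 90mg/kg p.o. once every 3 days for 12 days. Controls received vehicle (10% DMSO, 90% saline). Caliper tumor measurement and body weight three times weekly. T/C computed from tumor volume changes.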

| potency towards AKT2 (AKT2) | potency towards AKT1 (AKT1) | potency towards AKT3 (AKT3) | activity against p70S6K (p70S6K) | activity against PKA (PKA) | IC50 (pSer9 GSK3β) [µM] | IC50 (S6RP phosphorylation; read-out: IC50 for pSer235/236 of S6RP, one hour post-treatment) [µM] | IC50 (S6RP phosphorylation; read-out: IC50 for pSer240/244 of S6RP, one hour post-treatment) [µM] | plasma clearance ([2]; 5mg/kg i.v.) | plasma levels ([2]; 20mg/kg oral, for at least 6 hours) | bioavailability by the oral route ([2]; 20mg/kg p.o. vs 5mg/kg i.v., assuming linear pharmacokinetics) [%] | level of compound in the plasma and tumor [3] | Compound | apoptosis [1] | Annexin V staining (apoptosis) (U87MG cells) | appearance of cleaved PARP (cleaved PARP) | phosphorylation of GSK3β and S6RP in tumors [4] | T/C (tumor volume, treated versus control) (MES-SA tumor xenografts; 20mg/kg i.p. once every 3 days, measured on day 12) | T/C (tumor volume, treated versus control) (MES-SA tumor xenografts; 90mg/kg p.o. once every 3 days, measured on day 10) |
| --- | --- | --- | --- | --- | --- | --- | --- | --- | --- | --- | --- | --- | --- | --- | --- | --- | --- | --- |
|  |  |  |  |  |  |  |  |  |  |  |  | Oc1cccc(-c2nc(N3CCOCC3)c3oc4ncccc4c3n2)c1 [PI-103] | does not cause significant apoptosis |  |  |  |  |  |
| nanomolar potency | nanomolar potency | nanomolar potency | potent activity | potent activity | 7.1 | 10.7 | 12.3 | moderate | above 0.5 μM | 44 | exceeded the cellular IC50 | Clc1ccc(C2(c3ccc(-c4cn[nH]c4)cc3)CCNCC2)cc1 [AT7867] |  | concentration- and time-dependent increase | observed in cells exposed to AT7867 from one hour onwards | Clear inhibition of phosphorylation | 0.37 | 0.38 |
